≈ marks a conversion by molar mass, not a printed value. Each block holds one molecule with its values, some of them ahead of it. Calls of active or inactive are those of the source. The calls are words filed in the database; no cut-off is given here.
Columns and labels:
L929 = assay: Cytotoxicity against mouse L929 cells; assay type: cell-based
Procedure, shortened: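 Mouse fibroblast L929 cells exposed to 3.0 μL of each compound; MIC determined by serial dilution (60 μL) in 96-well tissue-culture plates.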

[1] = tested on: Mycolicibacterium smegmatis; assay: Antimicrobial activity against Mycobacterium smegmatis ATCC 700084 by serial dilution method; assay type: functional, organism-based
Procedure, shortened: (§1)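 MIC by serial dilution (150 μL) in 96-well tissue-culture plates; 20 μL aliquots of compound at 1 mg/mL tested; methanol as negative control.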

Wickerhamomyces anomalus = assay: Antimicrobial activity against Wickerhamomyces anomalus DSM 6766 by serial dilution method; assay type: functional, organism-based; procedure, shortened: as §1
Escherichia coli [2] = assay: Antimicrobial activity against Escherichia coli TolC by serial dilution method; assay type: functional; procedure, shortened: as §1
Mucor hiemalis = assay: Antimicrobial activity against Mucor hiemalis DSM 2656 by serial dilution method; assay type: functional; procedure, shortened: as §1
Bacillus subtilis = assay: Antimicrobial activity against Bacillus subtilis DSM 10 by serial dilution method; assay type: functional; procedure, shortened: as §1
Candida albicans = assay: Antimicrobial activity against Candida albicans DSM 1665 by serial dilution method; assay type: functional, organism-based; procedure, shortened: as §1
Staphylococcus aureus = assay: Antimicrobial activity against Staphylococcus aureus Newman by serial dilution method; assay type: functional; procedure, shortened: as §1
Escherichia coli [3] = assay: Antimicrobial activity against Escherichia coli DSM 1116 by serial dilution method; assay type: functional, organism-based; procedure, shortened: as §1
Pseudomonas aeruginosa = assay: Antimicrobial activity against Pseudomonas aeruginosa PA14 by serial dilution method; assay type: functional; procedure, shortened: as §1
Micrococcus luteus = assay: Antimicrobial activity against Micrococcus luteus DSM 1790 by serial dilution method; assay type: functional; procedure, shortened: as §1
[4] = Mus musculus, L929, read-out: IC50

SMILES: C[C@@]1(O)C(=O)Cc2c([nH]c3ccccc23)[C@@]1(C)O
IC50 (L929; l929): Not Active
MIC [1]: inactive
MIC (Wickerhamomyces anomalus): inactive
MIC (Escherichia coli [2]): inactive
MIC (Mucor hiemalis): inactive
MIC (Bacillus subtilis): inactive
MIC (Candida albicans): inactive
MIC (Staphylococcus aureus): inactive
MIC (Escherichia coli [3]): inactive
MIC (Pseudomonas aeruginosa): inactive
MIC (Micrococcus luteus): inactive

SMILES: C[C@@]1(O)C(=O)C(=O)c2c([nH]c3ccccc23)[C@@]1(C)O
IC50 (L929; l929): Not Active
MIC [1]: inactive
MIC (Wickerhamomyces anomalus): inactive
MIC (Escherichia coli [2]): inactive
MIC (Mucor hiemalis): inactive
MIC (Bacillus subtilis): inactive
MIC (Candida albicans): inactive
MIC (Staphylococcus aureus): inactive
MIC (Escherichia coli [3]): inactive
MIC (Pseudomonas aeruginosa): inactive
MIC (Micrococcus luteus): inactive

SMILES: CO[C@]1(C)c2[nH]c3ccccc3c2C(=O)C(=O)[C@@]1(C)O
IC50 (L929; [4]): 76.8 µM
MIC [1]: inactive
MIC (Wickerhamomyces anomalus): inactive
MIC (Escherichia coli [2]): inactive
MIC (Mucor hiemalis): inactive
MIC (Bacillus subtilis): 8.3 µg/mL (≈ 30.4 µM)
MIC (Candida albicans): inactive
MIC (Staphylococcus aureus): 16.6 µg/mL (≈ 60.7 µM)
MIC (Escherichia coli [3]): inactive
MIC (Pseudomonas aeruginosa): inactive
MIC (Micrococcus luteus): 16.6 µg/mL (≈ 60.7 µM)

SMILES: Cc1c(O)cc2c([nH]c3ccccc32)c1C
IC50 (L929; [4]): 85.2 µM
MIC [1]: inactive
MIC (Wickerhamomyces anomalus): inactive
MIC (Escherichia coli [2]): 67 µg/mL (≈ 317 µM)
MIC (Mucor hiemalis): inactive
MIC (Bacillus subtilis): 16.6 µg/mL (≈ 78.6 µM)
MIC (Candida albicans): inactive
MIC (Staphylococcus aureus): 33.3 µg/mL (≈ 158 µM)
MIC (Escherichia coli [3]): inactive
MIC (Pseudomonas aeruginosa): inactive
MIC (Micrococcus luteus): 33.3 µg/mL (≈ 158 µM)

SMILES: C[C@@]1(O)C(=O)[C@H]([C@H]2C(=O)[C@@](C)(O)[C@](C)(O)c3[nH]c4ccccc4c32)c2c([nH]c3ccccc23)[C@@]1(C)O
IC50 (L929; l929): Not Active
MIC [1]: inactive
MIC (Wickerhamomyces anomalus): inactive
MIC (Escherichia coli [2]): inactive
MIC (Mucor hiemalis): inactive
MIC (Bacillus subtilis): inactive
MIC (Candida albicans): inactive
MIC (Staphylococcus aureus): inactive
MIC (Escherichia coli [3]): inactive
MIC (Pseudomonas aeruginosa): inactive
MIC (Micrococcus luteus): inactive

SMILES: C=C1c2[nH]c3ccccc3c2C[C@@H](O)[C@@]1(C)O
IC50 (L929; l929): Not Active
MIC [1]: inactive
MIC (Wickerhamomyces anomalus): inactive
MIC (Escherichia coli [2]): inactive
MIC (Mucor hiemalis): inactive
MIC (Bacillus subtilis): inactive
MIC (Candida albicans): inactive
MIC (Staphylococcus aureus): inactive
MIC (Escherichia coli [3]): inactive
MIC (Pseudomonas aeruginosa): inactive
MIC (Micrococcus luteus): inactive

More lines, main results first:

MIC [1]: inactive
MIC (Wickerhamomyces anomalus): inactive
MIC (Escherichia coli [2]): inactive
MIC (Mucor hiemalis): inactive
MIC (Bacillus subtilis): inactive
MIC (Candida albicans): inactive
MIC (Staphylococcus aureus): inactive
MIC (Escherichia coli [3]): inactive
MIC (Pseudomonas aeruginosa): inactive
MIC (Micrococcus luteus): inactive
SMILES: CO[C@]1(C)c2[nH]c3ccccc3c2CC(=O)[C@@]1(C)O
IC50 (L929; l929): Not Active

MIC [1]: inactive
MIC (Wickerhamomyces anomalus): inactive
MIC (Escherichia coli [2]): 33.3 µg/mL (≈ 79.2 µM)
MIC (Mucor hiemalis): 67 µg/mL (≈ 159 µM)
MIC (Bacillus subtilis): 16.6 µg/mL (≈ 39.5 µM)
MIC (Candida albicans): inactive
MIC (Staphylococcus aureus): 16.6 µg/mL (≈ 39.5 µM)
MIC (Escherichia coli [3]): inactive
MIC (Pseudomonas aeruginosa): inactive
MIC (Micrococcus luteus): 16.6 µg/mL (≈ 39.5 µM)
SMILES: Cc1c(O)c(-c2c(O)c(C)c(C)c3[nH]c4ccccc4c23)c2c([nH]c3ccccc32)c1C
IC50 (L929; [4]): 4.99 µM

MIC [1]: inactive
MIC (Wickerhamomyces anomalus): inactive
MIC (Escherichia coli [2]): inactive
MIC (Mucor hiemalis): inactive
MIC (Bacillus subtilis): inactive
MIC (Candida albicans): inactive
MIC (Staphylococcus aureus): inactive
MIC (Escherichia coli [3]): inactive
MIC (Pseudomonas aeruginosa): inactive
MIC (Micrococcus luteus): inactive
SMILES: Cc1ccc2c([nH]c3ccccc32)c1C=O
IC50 (L929; l929): Not Active
